Data set [1] in a line: folding enthalpy; higher = less favourable; fluorescence melt of hairpins on a sequencing array, two-state fit. To be noted: sodium 0.088 M. A digest of the protocol: (§1)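 Library hairpins on a sequenced MiSeq flow cell carried annealed Cy3 and quencher oligos, and their Cy3 fluorescence was imaged in 50 mM Na-HEPES pH 8.0 with 25 mM NaCl, in 2.5 °C steps up to 60 °C. Signals were normalised to Cy3 before quenching and to control constructs. Melting temperature and folding enthalpy were obtained from bootstrapped two-state fits, combined by inverse-variance weighting across four replicates, and the fitted temperatures were then raised by 9.35 °C to match UV melts.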

Data set [2] can be described thus: melting temperature; fluorescence melt of hairpins on a sequencing array, two-state fit, raised by 9.35 °C to match UV melts. To be noted: sodium 0.088 M. A digest of the protocol:
as §1

AAAACGAAAGTTTT (((((....))))): the folding enthalpy in data set [1] was -14.8 kcal/mol. Further, the Tm in data set [2] was 47.3 °C.
The corresponding values for AAACAGAAATGTTT (((((....))))) are -11.4 kcal/mol and 25.3 °C.
For AAACGGAAACGTTT (((((....))))) the same measures were -21.3 kcal/mol and 45.1 °C.
For AAACTGAAAAGTTT (((((....))))) the same measures were -13.4 kcal/mol and 33.6 °C.
For AACATGAAAATGTT (((((....))))), in data set [1], the folding enthalpy was -14.7 kcal/mol. In data set [2], the Tm amounted to 33.6 °C.
The corresponding values for AACCGGAAACGGTT (((((....))))) are -19.8 kcal/mol and 50 °C.
For AAGCAGAAATGCTT (((((....))))) the same measures were -16.8 kcal/mol and 42.1 °C.
The corresponding values for AAGTGGAAACACTT (((((....))))) are -19.6 kcal/mol and 42 °C.
With AATCGGAAACGATT (((((....))))), the folding enthalpy in data set [1] is -22.9 kcal/mol. In addition, in data set [2], the Tm worked out at 44.5 °C.
The corresponding values for AATGCGAAAGCATT (((((....))))) are -15.3 kcal/mol and 64.9 °C.
For AATTCGAAAGAATT (((((....))))) the same measures were -14.3 kcal/mol and 43.3 °C.
In the case of ACACTGAAAAGTGT (((((....))))), the folding enthalpy in data set [1] was -23.4 kcal/mol. The Tm in data set [2] came out at 47.4 °C.
The corresponding values for ACCGAGAAATCGGT (((((....))))) are -18.3 kcal/mol and 49.5 °C.
The corresponding values for ACCTAGAAATAGGT (((((....))))) are -11.8 kcal/mol and 36.8 °C.
The corresponding values for ACCTCGAAAGAGGT (((((....))))) are -19.9 kcal/mol and 59.5 °C.
Regarding ACGTAGAAATACGT (((((....))))), the folding enthalpy in data set [1] was -19.9 kcal/mol. For the same sequence, in data set [2], the Tm was determined as 37.9 °C.
For ACGTTGAAAAACGT (((((....))))) the same measures were -20.2 kcal/mol and 47.1 °C.
The corresponding values for AGAACCAGAAATGGTTCT (((((((....))))))) are -31.4 kcal/mol and 55.2 °C.
For AGAACGAAAGTTCT (((((....))))) the same measures were -19.9 kcal/mol and 53.1 °C.
As for AGAATGAAAATTCT (((((....))))), the folding enthalpy in data set [1] is -10.8 kcal/mol. The Tm in data set [2] is 25.9 °C.
For AGAGGGAAACCTCT (((((....))))) the same measures were -16.6 kcal/mol and 43.4 °C.
Consider AGCTAGAAATAGCT (((((....))))), for which the folding enthalpy in data set [1] was -14.9 kcal/mol. Further, the Tm in data set [2] amounted to 41.3 °C.
The corresponding values for AGGGAGAAATCCCT (((((....))))) are -18.6 kcal/mol and 42 °C.
For AGGTCGAAAGACCT (((((....))))) the same measures were -22.1 kcal/mol and 67.4 °C.
The corresponding values for AGTAGGAAACTACT (((((....))))) are -16.9 kcal/mol and 33.2 °C.
As for AGTGAGAAATCACT (((((....))))), the folding enthalpy in data set [1] was -15.7 kcal/mol. The Tm in data set [2] was 38.5 °C.
Turning to AGTTGGAAACAACT (((((....))))), in data set [1], the folding enthalpy was -19.9 kcal/mol. In data set [2], the Tm was 43.2 °C.
For AGTTTGAAAAAACT (((((....))))) the same measures were -12.1 kcal/mol and 33 °C.
For ATAGCGAAAGCTAT (((((....))))) the same measures were -15.9 kcal/mol and 54 °C.
For ATCACGAAAGTGAT (((((....))))) the same measures were -25.6 kcal/mol and 54.8 °C.
ATCAGGAAACTGAT (((((....))))): the folding enthalpy in data set [1] is -16.5 kcal/mol. Also, the Tm in data set [2] was 40.6 °C.
For ATCTCGAAAGAGAT (((((....))))) the same measures were -20.9 kcal/mol and 51.1 °C.
For ATGCAGAAATGCAT (((((....))))) the same measures were -24.1 kcal/mol and 46.2 °C.
For ATGGAGAAATCCAT (((((....))))) the same measures were -14.6 kcal/mol and 36 °C.
Consider ATTACGAAAGTAAT (((((....))))), for which the folding enthalpy in data set [1] is -17.5 kcal/mol. Also, in data set [2], the Tm is 44.4 °C.
For ATTCAGAAATGAAT (((((....))))) the same measures were -11.5 kcal/mol and 29.3 °C.
For CAAATGAAAATTTG (((((....))))) the same measures were -12.8 kcal/mol and 32.8 °C.
The corresponding values for CAACCCGAAAGGCTTG (((.((....)).))) are -16 kcal/mol and 30.2 °C.
On to CAAGTGAAAACTTG (((((....))))), for which the folding enthalpy in data set [1] is -23.7 kcal/mol. Besides, in data set [2], the Tm stood at 42.9 °C.
For the sequence CACCGGAAACGGTG (((((....))))), the folding enthalpy in data set [1] is -30 kcal/mol. For the same sequence, the Tm in data set [2] was determined as 60.5 °C.
The corresponding values for CACTGGAAACAGTG (((((....))))) are -26.7 kcal/mol and 50.7 °C.
For CAGAAGAAATTCTG (((((....))))) the same measures were -12.7 kcal/mol and 33.8 °C.
For CAGAGGAAACTCTG (((((....))))) the same measures were -21.1 kcal/mol and 45 °C.
CAGATGAAAATCTG (((((....))))): the folding enthalpy in data set [1] was -22.9 kcal/mol. Besides, the Tm in data set [2] worked out at 44.4 °C.
For CAGCGGAAACGCTG (((((....))))) the same measures were -20.8 kcal/mol and 69.3 °C.
For CATCGGAAACGATG (((((....))))) the same measures were -25.8 kcal/mol and 53.5 °C.
The corresponding values for CATTCGAAAGAATG (((((....))))) are -23.2 kcal/mol and 49.7 °C.
Regarding CCACAGAAATGTGG (((((....))))), the folding enthalpy in data set [1] was -18.5 kcal/mol. Moreover, the Tm in data set [2] is 50.5 °C.
For CCAGAGAAATCTGG (((((....))))) the same measures were -19.2 kcal/mol and 44.4 °C.
For CCATCGAAAGATGG (((((....))))) the same measures were -23.3 kcal/mol and 60.5 °C.
Turning to CCCTTGAAAAAGGG (((((....))))), the folding enthalpy in data set [1] is -16.9 kcal/mol. In addition, in data set [2], the Tm is 47.2 °C.
The corresponding values for CCTATGAAAATAGG (((((....))))) are -14.2 kcal/mol and 41.2 °C.
Consider CCTGAGAAATCAGG (((((....))))), for which the folding enthalpy in data set [1] is -19.4 kcal/mol. The Tm in data set [2] was 44.8 °C.
For CCTGGGAAACCAGG (((((....))))) the same measures were -19.5 kcal/mol and 55 °C.
CCTGTGAAAACAGG (((((....))))): in data set [1], the folding enthalpy is -17 kcal/mol. In addition, the Tm in data set [2] was 51.6 °C.
Consider CGAAACGGAAACGTTCG (((.(((....)))))), for which the folding enthalpy in data set [1] is -25.9 kcal/mol. Besides, in data set [2], the Tm came out at 45 °C.
The corresponding values for CGAACCGGAAACGGTCG (((.(((....)))))) are -23 kcal/mol and 51.4 °C.
The corresponding values for CGAACGGAAACGTACTCG ((((((....)))..))) are -5.58 kcal/mol and 15 °C.
The corresponding values for CGAACGGAAACGTGTTCG ((((((....)))..))) are -26.7 kcal/mol and 42.6 °C.
Turning to CGAACTCGGAAACGATCG (((..(((....)))))), the folding enthalpy in data set [1] is -16.3 kcal/mol. Moreover, the Tm in data set [2] stood at 22.9 °C.
With CGAATCGGAAACGACTCG (((.(((....))).))), the folding enthalpy in data set [1] was -36.2 kcal/mol. Also, the Tm in data set [2] was found to be 42.1 °C.
The corresponding values for CGAATGCGGAAACGCTCG (((..(((....)))))) are -15.3 kcal/mol and 37.2 °C.
The corresponding values for CGACACGGAAACGTTCG (((.(((....)))))) are -35 kcal/mol and 42 °C.
For the sequence CGACCGGAAACGGCATCG ((((((....)))..))), the folding enthalpy in data set [1] is -14.8 kcal/mol. Also, the Tm in data set [2] was 30 °C.
The corresponding values for CGACCGGAAACGGGGTCG ((((((....)))..))) are -28.8 kcal/mol and 48.6 °C.
The corresponding values for CGACCGGAAACGGTTCG ((((((....))).))) are -20.1 kcal/mol and 49.2 °C.
Regarding CGAGACGGAAACGTATCG (((.(((....))).))), the folding enthalpy in data set [1] was -34.6 kcal/mol. In addition, the Tm in data set [2] worked out at 52.1 °C.
The corresponding values for CGAGACGGAAACGTGTCG (((.(((....))).))) are -37.6 kcal/mol and 52.1 °C.
For CGAGAGCGGAAACGCTCG (((..(((....)))))) the same measures were -18.5 kcal/mol and 58.4 °C.
With CGAGATCGGAAACGATCG (((..(((....)))))), the folding enthalpy in data set [1] is -20 kcal/mol. In data set [2], the Tm turned out to be 51.6 °C.
For CGAGCCGGAAACGGTCG (((.(((....)))))) the same measures were -27.3 kcal/mol and 48.6 °C.
In the case of CGAGCGGAAACGCATCG ((((((....))).))), in data set [1], the folding enthalpy was -20.9 kcal/mol. The Tm in data set [2] amounted to 48.5 °C.
For CGAGCGGAAACGCATTCG ((((((....)))..))) the same measures were -14.8 kcal/mol and 33.1 °C.
CGAGCGGAAACGCCGTCG ((((((....)))..))): the folding enthalpy in data set [1] was -15.5 kcal/mol. In data set [2], the Tm worked out at 55 °C.
For CGAGCGGAAACGCGCTCG ((((((....)))..))) the same measures were -26.4 kcal/mol and 68.5 °C.
For CGAGCGGAAACGCTCTCG ((((((....)))..))) the same measures were -8.45 kcal/mol and 40.5 °C.
As for CGAGGTCGGAAACGATCG (((..(((....)))))), the folding enthalpy in data set [1] was -21 kcal/mol. In addition, the Tm in data set [2] stood at 41.2 °C.

Source of the values: the array DNA melting data of Ke et al. (doi:10.1101/2024.01.08.574731).
